The subject of data set [1] is P388. The data set is described as follows: Antitumor activity against mouse P388 cells allografted in female CDF1 mouse assessed as change in body weight at 100 mg/kg, ip administered daily for 9 days as saline with Tween-80 solution starting 24 hrs after tumor inoculation. Type of data set: functional. To be noted: route intraperitoneal. The essentials: (§1)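 Ascitic fluid carrying P388 cells was inoculated ip. Compound was given ip in nine daily doses, starting 24 h after inoculation, in Klucel (hydroxypropylcellulose) suspension or in saline with Tween-80. Body-weight difference (treated minus control) was recorded on day 5. Survival was scored as %T/C of median survival time, and 30-day survival counted as cure.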

The subject of data set [2] is P388. The data set is described as follows: Antitumor activity against mouse P388 cells allografted in male CDF1 mouse assessed as disease cures by measuring 30-days host survival at 200 mg/kg, ip administered daily for 9 days as saline with Tween-80 solution starting 24 hrs after tumor inoculation relative to control. To be noted: route intraperitoneal. Type of data set: functional. In short, it runs like this: (§2)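 P388 ascitic cell inoculum given ip to CDF1 mice of the sex in each line. Nine daily ip doses in saline with Tween-80 as vehicle, starting 24 h after inoculation. Median survival time expressed as %T/C (>125 significant); "cure" defined as 30-day survival.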

The test system of data set [3] is Mus musculus. Put plainly: Toxicity in male CDF1 mouse allografted with mouse P388 cells assessed as animal survival at 25 mg/kg, ip administered daily for 9 days as saline with Tween-80 solution starting 24 hrs after tumor inoculation. Type of data set: organism-based. The arrangement: dose 25 mg/kg, route intraperitoneal. To be noted: in vivo. In short, it runs like this: (§3)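 P-388 leukemia ascitic fluid implanted ip. Compound dosed ip in saline with Tween-80 vehicle, once daily for nine doses from 24 h after tumor inoculation. Acute toxicity scored as toxicity-day survivors per group. Survival was followed up to 30 days, with 30-day survival counted as "cure". Follows NCI screening protocols.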

Data set [4] concerns P388. The data set is described as follows: Antitumor activity against mouse P388 cells allografted in male CDF1 mouse assessed as change in body weight at 100 mg/kg, ip administered daily for 9 days as saline with Tween-80 solution starting 24 hrs after tumor inoculation. Type of data set: functional. To be noted: route intraperitoneal. The essentials:
as §1

Data set [5] has as its system P388. The data set is described as follows: Antitumor activity against mouse P388 cells allografted in male CDF1 mouse assessed as disease cures by measuring 30-days host survival at 400 mg/kg, ip administered daily for 9 days as saline with Tween-80 solution starting 24 hrs after tumor inoculation relative to control. To be noted: route intraperitoneal. Type of data set: functional. In short, it runs like this:
as §2

For data set [6], the system named is Mus musculus. Put plainly: Toxicity in female CDF1 mouse allografted with mouse P388 cells assessed as animal survival at 100 mg/kg, ip administered daily for 9 days as saline with Tween-80 solution starting 24 hrs after tumor inoculation. To be noted: in vivo. Type of data set: organism-based. On the set-up: dose 100 mg/kg, route intraperitoneal. In short, it runs like this:
as §3

The test system of data set [7] is P388. Put plainly: Antitumor activity against mouse P388 cells allografted in female CDF1 mouse assessed as change in body weight at 50 mg/kg, ip administered daily for 9 days as saline with Tween-80 solution starting 24 hrs after tumor inoculation. Type of data set: functional. To be noted: route intraperitoneal. In short, it runs like this: as §1
In data set [8] the test system is P388. The data set is described as follows: Antitumor activity against mouse P388 cells allografted in female CDF1 mouse assessed as disease cures by measuring 30-days host survival at 100 mg/kg, ip administered daily for 9 days as saline with Tween-80 solution starting 24 hrs after tumor inoculation relative to control. Type of data set: functional. To be noted: route intraperitoneal. In short, it runs like this: as §2

For data set [9], the system named is P388. Put plainly: Antitumor activity against mouse P388 cells allografted in male CDF1 mouse assessed as change in body weight at 400 mg/kg, ip administered daily for 9 days as saline with Tween-80 solution starting 24 hrs after tumor inoculation. To be noted: route intraperitoneal. Type of data set: functional. In short, it runs like this: as §1
The test system of data set [10] is P388. Put plainly: Antitumor activity against mouse P388 cells allografted in male CDF1 mouse assessed as disease cures by measuring 30-days host survival at 25 mg/kg, ip administered daily for 9 days as saline with Tween-80 solution starting 24 hrs after tumor inoculation relative to control. Type of data set: functional. To be noted: route intraperitoneal. The essentials: as §2

For data set [11], the system named is P388. Put plainly: Antitumor activity against mouse P388 cells allografted in male CDF1 mouse assessed as change in body weight at 50 mg/kg, ip administered daily for 9 days as saline with Tween-80 solution starting 24 hrs after tumor inoculation. To be noted: route intraperitoneal. Type of data set: functional. In short, it runs like this:
as §1

Data set [12] relates to P388. Put plainly: Antitumor activity against mouse P388 cells allografted in male CDF1 mouse assessed as change in body weight at 200 mg/kg, ip administered daily for 9 days as saline with Tween-80 solution starting 24 hrs after tumor inoculation. Type of data set: functional. To be noted: route intraperitoneal. The essentials:
as §1

Data set [13] relates to Mus musculus. Put plainly: Toxicity in female CDF1 mouse allografted with mouse P388 cells assessed as animal survival at 50 mg/kg, ip administered daily for 9 days as saline with Tween-80 solution starting 24 hrs after tumor inoculation. On the set-up: dose 50 mg/kg, route intraperitoneal. To be noted: in vivo. Type of data set: organism-based. The essentials: as §3
Data set [14] concerns Mus musculus. The data set is described as follows: Toxicity in male CDF1 mouse allografted with mouse P388 cells assessed as animal survival at 400 mg/kg, ip administered daily for 9 days as saline with Tween-80 solution starting 24 hrs after tumor inoculation. Type of data set: organism-based. On the set-up: dose 400 mg/kg, route intraperitoneal. To be noted: in vivo. In short, it runs like this: as §3

Data set [15] concerns Mus musculus. The data set is described as follows: Toxicity in male CDF1 mouse allografted with mouse P388 cells assessed as animal survival at 50 mg/kg, ip administered daily for 9 days as saline with Tween-80 solution starting 24 hrs after tumor inoculation. Type of data set: organism-based. The arrangement: dose 50 mg/kg, route intraperitoneal. To be noted: in vivo. The essentials:
as §3

Data set [16] concerns P388. The data set is described as follows: Antitumor activity against mouse P388 cells allografted in male CDF1 mouse assessed as change in body weight at 25 mg/kg, ip administered daily for 9 days as saline with Tween-80 solution starting 24 hrs after tumor inoculation. Type of data set: functional. To be noted: route intraperitoneal. In short, it runs like this: as §1

The subject of data set [17] is P388. The data set is described as follows: Antitumor activity against mouse P388 cells allografted in female CDF1 mouse assessed as disease cures by measuring 30-days host survival at 50 mg/kg, ip administered daily for 9 days as saline with Tween-80 solution starting 24 hrs after tumor inoculation relative to control. Type of data set: functional. To be noted: route intraperitoneal. In short, it runs like this: as §2

Data set [18] deals with P388. Put plainly: Antitumor activity against mouse P388 cells allografted in female CDF1 mouse assessed as change in body weight at 25 mg/kg, ip administered daily for 9 days as saline with Tween-80 solution starting 24 hrs after tumor inoculation. Type of data set: functional. To be noted: route intraperitoneal. The essentials: as §1
The test system of data set [19] is P388. Put plainly: Antitumor activity against mouse P388 cells allografted in male CDF1 mouse assessed as disease cures by measuring 30-days host survival at 50 mg/kg, ip administered daily for 9 days as saline with Tween-80 solution starting 24 hrs after tumor inoculation relative to control. Type of data set: functional. To be noted: route intraperitoneal. The essentials:
as §2

The test system of data set [20] is Mus musculus. Put plainly: Toxicity in male CDF1 mouse allografted with mouse P388 cells assessed as animal survival at 200 mg/kg, ip administered daily for 9 days as saline with Tween-80 solution starting 24 hrs after tumor inoculation. Type of data set: organism-based. On the set-up: dose 200 mg/kg, route intraperitoneal. To be noted: in vivo. In short, it runs like this: as §3

The subject of data set [21] is Mus musculus. The data set is described as follows: Toxicity in female CDF1 mouse allografted with mouse P388 cells assessed as animal survival at 25 mg/kg, ip administered daily for 9 days as saline with Tween-80 solution starting 24 hrs after tumor inoculation. Type of data set: organism-based. The arrangement: dose 25 mg/kg, route intraperitoneal. To be noted: in vivo. In short, it runs like this:
as §3

Data set [22] relates to P388. Put plainly: Antitumor activity against mouse P388 cells allografted in male CDF1 mouse assessed as disease cures by measuring 30-days host survival at 100 mg/kg, ip administered daily for 9 days as saline with Tween-80 solution starting 24 hrs after tumor inoculation relative to control. Type of data set: functional. To be noted: route intraperitoneal. In short, it runs like this: as §2

In data set [23] the test system is P388. Put plainly: Antitumor activity against mouse P388 cells allografted in female CDF1 mouse assessed as disease cures by measuring 30-days host survival at 25 mg/kg, ip administered daily for 9 days as saline with Tween-80 solution starting 24 hrs after tumor inoculation relative to control. Type of data set: functional. To be noted: route intraperitoneal. In short, it runs like this: as §2

The test system of data set [24] is Mus musculus. Put plainly: Toxicity in male CDF1 mouse allografted with mouse P388 cells assessed as animal survival at 100 mg/kg, ip administered daily for 9 days as saline with Tween-80 solution starting 24 hrs after tumor inoculation. To be noted: in vivo. Type of data set: organism-based. On the set-up: dose 100 mg/kg, route intraperitoneal. The essentials: as §3

Activity and T/C data for one molecule are collected here from ChEMBL document CHEMBL3244396, “Synthesis and antileukemic activity of 5-substituted 2,3-dihydro-6,7-bis(hydroxymethyl)-1H-pyrrolizine diesters” (J Med Chem, 1977).

With `O=C(NC1CCCCC1)OCc1c(COC(=O)NC2CCCCC2)c(-c2ccc(Cl)c(Cl)c2)n2c1CCC2`, the Activity in [1] is -2.5 g; in data set [3], “Non-toxic”; in data set [4] it was -1.2 g; in data set [6] it was “Non-toxic”; in data set [7], -2 g; in data set [9], -4 g. Also, the Activity was -0.6 g in data set [11]; -2.8 g in data set [12]; “Non-toxic” in data set [13]; “Non-toxic” in [14]; “Non-toxic” in data set [15]; -0.6 g in data set [16]. For the same molecule, the Activity is -1.1 g in data set [18], “Non-toxic” in data set [20], “Non-toxic” in [21] and “Non-toxic” in data set [24]. The T/C in data set [2] is 91%; in data set [5], 79%; in data set [8], 212%; in [10], 150%; in [17], 174%; in [19], 166%. Further, the T/C is 187% in data set [22] and 168% in data set [23].
